Assay results reported in ChEMBL document CHEMBL1155274, “Synthesis of some novel pyrazolo[3,4-b]pyridine and pyrazolo[3,4-d]pyrimidine derivatives bearing 5,6-diphenyl-1,2,4-triazine moiety as potential antimicrobial agents” (Eur J Med Chem, 2009).
Values after ≈ are worked out from the molar mass of the structure shown.

Legend:
Escherichia coli [1] = experiment: Antimicrobial activity against Escherichia coli MTCCB 1652 after 24 hrs by serial dilution method; type: functional; settings: MTCCB 1652, 24 h
Procedure, shortened: (§1)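 Tube serial dilution in nutrient broth at compound levels of 6.25, 12.5, 25, 50 and 100. Each tube received standardized microbial suspension (10^7 cells/mL) and was incubated 24 h at 37 °C. MIC was the lowest concentration preventing growth, i.e. maintaining or reducing inoculum viability.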

Staphylococcus aureus [2] = experiment: Antimicrobial activity against Staphylococcus aureus MTCCB 737 at 30 ug/mL after 16 to 20 hrs by disk diffusion method; type: functional; settings: read-out: IZ
Procedure, shortened: (§2)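 Nutrient agar disc diffusion against S. aureus MTCCB 737, S. epidermidis MTCCB 1824 and E. coli MTCCB 1652. Tetracycline served as the standard drug, and DMSO served as the blank. The inhibition zone was measured after 16–20 h at 37 °C.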

Staphylococcus aureus [3] = experiment: Antimicrobial activity against Staphylococcus aureus MTCCB 737 after 24 hrs by serial dilution method; type: functional; settings: MTCCB 737, 24 h; procedure, shortened: as §1
Escherichia coli [4] = experiment: Antimicrobial activity against Escherichia coli MTCCB 1652 at 30 ug/mL after 16 to 20 hrs by disk diffusion method; type: functional; settings: read-out: IZ; procedure, shortened: as §2
[5] = test system: Staphylococcus epidermidis; experiment: Antimicrobial activity against Staphylococcus epidermidis MTCCB 1824 at 30 ug/mL after 16 to 20 hrs by disk diffusion method; type: functional; settings: read-out: IZ; procedure, shortened: as §2
[6] = test system: Staphylococcus epidermidis; experiment: Antimicrobial activity against Staphylococcus epidermidis MTCCB 1824 at 100 ug/mL after 16 to 20 hrs by disk diffusion method; type: functional; settings: read-out: IZ
Procedure, shortened: (§3)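 Nutrient agar disc diffusion against bacterial strains, compounds in DMSO at a single test concentration. DMSO blank; tetracycline as reference drug. Plates incubated 16–20 h at 37 °C, and the inhibition zone was measured.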

Staphylococcus aureus [7] = experiment: Antimicrobial activity against Staphylococcus aureus MTCCB 737 at 100 ug/mL after 16 to 20 hrs by disk diffusion method; type: functional; settings: read-out: IZ; procedure, shortened: as §3
Escherichia coli [8] = experiment: Antimicrobial activity against Escherichia coli MTCCB 1652 at 100 ug/mL after 16 to 20 hrs by disk diffusion method; type: functional; settings: read-out: IZ; procedure, shortened: as §3
Aspergillus niger [9] = experiment: Antimicrobial activity against Aspergillus niger after 24 hrs by serial dilution method; type: functional; procedure, shortened: as §1
Alternaria alternata [10] = experiment: Antimicrobial activity against Alternaria alternata at 100 ug/mL after 3 to 4 days by disk diffusion method; settings: read-out: IZ
Aspergillus niger [11] = experiment: Antimicrobial activity against Aspergillus niger at 100 ug/mL after 3 to 4 days by disk diffusion method; settings: read-out: IZ
Artemia salina = experiment: Toxicity against Artemia salina assessed as number of the nauplii died after 24 hrs; type: organism-based; settings: in vivo
Procedure, shortened: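 Artemia salina eggs were hatched in sea salt water (38 g/L) at 37 °C for 48 h with constant oxygen to give nauplii. Stocks were 10 mg per 2 mL DMSO, and five dilutions were run in triplicate with about 10 nauplii per vial. A DMSO-only vial served as control.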

Aspergillus fumigatus [12] = experiment: Antimicrobial activity against Aspergillus fumigatus at 100 ug/mL after 3 to 4 days by disk diffusion method; settings: read-out: IZ
Alternaria alternata [13] = experiment: Antimicrobial activity against Alternaria alternata after 24 hrs by serial dilution method; type: functional; procedure, shortened: as §1
Aspergillus niger [14] = experiment: Antimicrobial activity against Aspergillus niger at 30 ug/mL after 3 to 4 days by disk diffusion method; settings: read-out: IZ
Aspergillus fumigatus [15] = experiment: Antimicrobial activity against Aspergillus fumigatus at 30 ug/mL after 3 to 4 days by disk diffusion method; settings: read-out: IZ
Alternaria alternata [16] = experiment: Antimicrobial activity against Alternaria alternata at 30 ug/mL after 3 to 4 days by disk diffusion method; settings: read-out: IZ

Compound	MIC (Escherichia coli [1])	zone of inhibition at 30 µg/mL (Staphylococcus aureus [2])	MIC (Staphylococcus aureus [3])	zone of inhibition at 30 µg/mL (Escherichia coli [4])	zone of inhibition at 30 µg/mL [5]	zone of inhibition at 100 µg/mL [6]	zone of inhibition at 100 µg/mL (Staphylococcus aureus [7])	zone of inhibition at 100 µg/mL (Escherichia coli [8])	MIC (Aspergillus niger [9])	zone of inhibition at 100 µg/mL (Alternaria alternata [10])	zone of inhibition at 100 µg/mL (Aspergillus niger [11])	LC50 (Artemia salina)	zone of inhibition at 100 µg/mL (Aspergillus fumigatus [12])	MIC (Alternaria alternata [13])	zone of inhibition at 30 µg/mL (Aspergillus niger [14])	zone of inhibition at 30 µg/mL (Aspergillus fumigatus [15])	zone of inhibition at 30 µg/mL (Alternaria alternata [16])
CN(C)[C@@H]1C(O)=C(C(N)=O)C(=O)[C@@]2(O)C(O)=C3C(=O)c4c(O)cccc4[C@@](C)(O)[C@H]3C[C@@H]12 [TETRACYCLINE]	12.5 µg/mL (≈ 28.1 µM)	30 mm	6.25 µg/mL (≈ 14.1 µM)	28 mm	25 mm												
Cc1nc2c(c(=O)[nH]1)c1nnc(C)c(=O)n1n2-c1nnc(-c2ccccc2)c(-c2ccccc2)n1	12.5 µg/mL (≈ 27 µM)		25 µg/mL (≈ 53.9 µM)			26 mm	28 mm	29 mm	25 µg/mL (≈ 53.9 µM)	16 mm	15 mm	6.49 ppm	19 mm	50 µg/mL (≈ 108 µM)			
Cc1nc2c(c(NN)nn2-c2nnc(-c3ccccc3)c(-c3ccccc3)n2)c(=O)[nH]1						10 mm	18 mm	8 mm		13 mm	11 mm		10 mm				
CSc1nn(-c2nnc(-c3ccccc3)c(-c3ccccc3)n2)c2nc(C)c(C#N)c(N)c12						16 mm	19 mm	12 mm		5 mm	7 mm		6 mm				
CSc1nn(-c2nnc(-c3ccccc3)c(-c3ccccc3)n2)c(N)c1C#N						7 mm	12 mm	3 mm		0 mm	6 mm		8 mm				
N#Cc1c(N)nn2c(N)c3c(nc12)n(-c1nnc(-c2ccccc2)c(-c2ccccc2)n1)n1c(=O)c2ccccc2nc31	> 100 µg/mL		50 µg/mL (≈ 88.9 µM)			23 mm	26 mm	20 mm	> 100 µg/mL	19 mm	19 mm	1.39 ppm	21 mm	50 µg/mL (≈ 88.9 µM)			
CSc1nn(-c2nnc(-c3ccccc3)c(-c3ccccc3)n2)c2nc(-c3ccccc3)c(C(C)=O)c(N)c12						18 mm	16 mm	13 mm		5 mm	4 mm		10 mm				
BLEOMYCIN												0.41 ppm					
CSc1nn(-c2nnc(-c3ccccc3)c(-c3ccccc3)n2)c2nc3c(C#N)c(N)nn3c(N)c12	> 100 µg/mL		50 µg/mL (≈ 102 µM)			22 mm	24 mm	17 mm	25 µg/mL (≈ 50.9 µM)	16 mm	18 mm	2.31 ppm	22 mm	25 µg/mL (≈ 50.9 µM)			
CC(=O)N1CCN(c2ccc(OCC3COC(Cn4ccnc4)(c4ccc(Cl)cc4Cl)O3)cc2)CC1 (stereo not drawn) [KETOCONAZOLE]									6.25 µg/mL (≈ 11.8 µM)					6.25 µg/mL (≈ 11.8 µM)	20 mm	18 mm	21 mm
